Five compounds from ChEMBL document CHEMBL1151701, “Discovery of new pyridoacridine alkaloids from Lissoclinum cf. badium that inhibit the ubiquitin ligase activity of Hdm2 and stabilize p53” (Bioorg Med Chem, 2008) can be followed below.

The source made the active and inactive calls. The rule behind the calls is not given here.

The target in data set [1] is T1, E3 ubiquitin-protein ligase Mdm2 (Homo sapiens, UniProt Q00987). Kind of data set: Inhibition of GST fused human Hdm2 in human RPE cells at 1 to 10 uM after 8 hrs by immunoblotting. The data set is classed as cell-based. An outline of the steps:
(§1)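 Tert-immortalized human retinal pigment epithelial (RPE) cells exposed to compound (1–10 µM) or 50 µM ALLN for 8 h. Cells lysed in RIPA buffer, post-nuclear supernatants resolved by SDS-PAGE, then immunoblotted for p53, Hdm2 and β-actin as loading control.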
Target sequence in this assay (Q00987 whole entry, looked up, the tested form may be a part): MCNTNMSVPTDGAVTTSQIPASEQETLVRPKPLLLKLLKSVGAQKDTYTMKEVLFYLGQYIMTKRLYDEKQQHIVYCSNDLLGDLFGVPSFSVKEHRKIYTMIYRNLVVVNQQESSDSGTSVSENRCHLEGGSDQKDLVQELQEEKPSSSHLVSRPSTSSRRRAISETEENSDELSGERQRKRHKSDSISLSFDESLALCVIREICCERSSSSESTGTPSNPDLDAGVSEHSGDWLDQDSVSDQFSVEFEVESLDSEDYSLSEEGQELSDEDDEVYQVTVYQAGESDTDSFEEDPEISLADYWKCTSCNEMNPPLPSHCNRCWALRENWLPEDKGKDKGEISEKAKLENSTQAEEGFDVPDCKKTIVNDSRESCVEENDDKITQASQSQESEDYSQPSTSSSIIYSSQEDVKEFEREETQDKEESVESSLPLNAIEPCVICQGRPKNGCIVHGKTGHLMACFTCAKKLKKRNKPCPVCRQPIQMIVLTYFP

The target of data set [2] is T1, E3 ubiquitin-protein ligase Mdm2. As to the kind of experiment: Inhibition of GST fused human Hdm2 in human RPE cells assessed as increase in p53 level at 1 to 10 uM after 8 hrs by immunoblotting. The data set is classed as cell-based. A digest of the protocol:
as §1
Target sequence in this assay (Q00987 whole entry, looked up, the tested form may be a part): as above
For orientation: In western blotting, separated proteins are transferred to a membrane and probed.

The target is the same in data set [3]. Kind of data set: Inhibition of GST fused human Hdm2 assessed as polyubiquitylation by electrochemiluminescence assay. An outline of the steps: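 Cell-free ubiquitylation. Lysate GST-Hdm2 captured on glutathione-coated wells for 1 h at RT. E1/UbcH5B were pre-charged with ubiquitin, ATP and DTT in PBS for 30 min, then added with sample for 30 min at RT. Read-out was ruthenium anti-polyubiquitin electrochemiluminescence, normalised between no-inhibitor (0%) and EDTA (100%). Tested at 100–0.02 µg/mL in quadruplicate.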
Target sequence in this assay (Q00987 whole entry, the tested form may be a part): as the sequence (Q00987 whole entry, looked up, the tested form may be a part) above

For data set [4] the target is unchanged. As to the kind of experiment: Inhibition of GST fused human Hdm2 in human RPE cells after 8 hrs by immunoblotting. The data set is classed as cell-based. A digest of the protocol: as §1
Target sequence in this assay (Q00987 whole entry, looked up, the tested form may be a part): as above
Data set [5] shares this target. As to the kind of experiment: Inhibition of GST fused human Hdm2 in human RPE cells assessed as increase in p53 level at 10 uM after 8 hrs by immunoblotting.
Target sequence in this assay (Q00987 whole entry, looked up, the tested form may be a part): as above
The target is the same in data set [6]. Kind of data set: Inhibition of GST fused human Hdm2 in human RPE cells assessed as increase in p53 level after 8 hrs by immunoblotting. The data set is classed as cell-based. An outline of the steps:
as §1
Target sequence in this assay (Q00987 whole entry, looked up, the tested form may be a part): as above

Data set [7] has the same target. Kind of data set: Inhibition of GST fused human Hdm2 in human RPE cells at 10 uM after 8 hrs by immunoblotting.
Target sequence in this assay (Q00987 whole entry, looked up, the tested form may be a part): as above
Data set [8] shares this target. As to the kind of experiment: Inhibition of GST fused human Hdm2 expressed in p53 and mdm2-deficient mouse embryo fibroblasts under control of p53-independent promotor at 10 uM after 8 hrs by immunoblotting. An outline of the steps:
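p53−/−mdm2−/− mouse embryo fibroblasts transiently transfected with Hdm2 plasmid under a CMV promoter. 48 h later they were treated with 10 µM compound for 8 h, and Hdm2 and β-actin were measured by immunoblotting.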

The nature of data set [9]: Cytotoxicity against human RPE cells at 10 uM. The data set is classed as cell-based. An outline of the steps:
as §1

The nature of data set [10]: Cytotoxicity against human RPE cells assessed as increase in p53 level at 10 uM after 8 hrs by immunoblotting. The data set is classed as cell-based. A digest of the protocol:
as §1

The target in data set [11] is T1, E3 ubiquitin-protein ligase Mdm2. As to the kind of experiment: Inhibition of GST fused human Hdm2 in human RPE cells assessed as increase in p53 level at 1 uM after 8 hrs by immunoblotting. The data set is classed as cell-based. A digest of the protocol:
as §1

For the next data set, the system named is U2OS. Kind of data set: Induction of apoptosis in human U2OS cells assessed as activation of p53-dependent transactivation by luciferase reporter gene assay at 1 to 10 uM after 22 hrs. The data set is classed as functional, cell-based. A digest of the protocol: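 U2OS-pG13 p53-reporter cells incubated 22 h with compound (1–10 µM) or 1 µg/ml adriamycin. Cells lysed in reporter lysis buffer and spun at 14,000 g for 20 min; luciferase activity of supernatant read as RLU. Mean and standard deviation of three independent experiments.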

Data set [12] in a line: Cytotoxicity against human RPE cells transformed with adenovirus E1A at 3 to 25 uM after 17 hrs by trypan blue exclusion assay. The data set is classed as cell-based. A digest of the protocol:
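Parental RPE and adenovirus E1A-transformed RPE cells incubated 17 h with compound (3–25 µM) or 1 µg/ml adriamycin. Cell death scored by trypan blue exclusion. Mean and standard deviation of three independent experiments.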

The target in data set [13] is T1, E3 ubiquitin-protein ligase Mdm2. As to the kind of experiment: Inhibition of Hdm2-mediated p53 degradation in human U2OS cells co-transfected with p53-Hdm2 at 50 uM after 8 hrs by immunoblotting. The data set is classed as cell-based.
Data set [14] concerns HCT-116. Kind of data set: Cytotoxicity against p53-deficient human HCT 116 cells at 5 to 20 uM after 20 hrs by trypan blue exclusion assay. The data set is classed as functional, cell-based.
A further data set concerns A9. Kind of data set: Cytotoxicity against p53-deficient mouse A9 cells at 5 to 20 uM after 20 hrs by trypan blue exclusion assay. The data set is classed as cell-based. To be noted: a9, 20 h. A digest of the protocol: (§2)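 p53-deficient (A9) and wild-type p53 (C8) mouse embryo fibroblasts treated 20 h with compound at 5–20 µM. Cell death by trypan blue exclusion. Mean and standard deviation of three independent experiments.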

Data set [15] concerns HCT-116. As to the kind of experiment: Cytotoxicity against p53-proficient human HCT 116 cells at 5 to 20 uM after 20 hrs by trypan blue exclusion assay. The data set is classed as functional, cell-based.
A short description of data set [16]: Cytotoxicity against wild type p53-proficient mouse C8 cells at 5 to 20 uM after 20 hrs by trypan blue exclusion assay. To be noted: c8, 20 h. The data set is classed as cell-based. A digest of the protocol:
as §2

The target in data set [17] is T1, E3 ubiquitin-protein ligase Mdm2. Kind of data set: Inhibition of GST fused human Hdm2 in human HCT 116 cells expressing wild type p53 assessed as prevention of N-acetyl-leucyl-leucyl-norleucinal-induced accumulation of ubiquitylated p53 accumulation. The data set is classed as cell-based.
The target is the same in data set [18]. As to the kind of experiment: Inhibition of Hdm2-mediated p53 degradation in human U2-OS cells co-transfected with p53-Hdm2 after 8 hrs by immunoblotting. The data set is classed as cell-based. The settings on record: U2OS.

As to `COc1c(C)c(CCN(C)C)c2c(c1OC)SSSSS2`, the outcome in data set [1] and in data set [2] was inactive. The half-inhibitory concentration (IC50) – broadly, the point on the concentration scale where inhibition reaches its midpoint – in [3] stood at 121 µM.

`CSC1=C(CCN)c2nc3ccccc3c3ccnc(c23)C1=O` [DIPLAMINE B]: the Activity result in data set [4] and in [6] was “Dose-dependent effect” in each case. Besides, the result in data set [5], in data set [7] and in data set [8] was Active. For the same compound, the IC50 in [3] came out at 101 µM.

Regarding `COc1cc(CCN(C)C)c2c(c1O)SSSSS2` [ISOLISSOCLINOTOXIN B], the Activity entry in data set [9] is “Toxic”; in data set [10] it was “Active”. In addition, the IC50 in data set [3] stood at 58.6 µM. Further, the outcome in [11] was inactive.

`NCCc1c2c(c3nccc4c3c1Nc1ccccc1-4)OCS2` [LISSOCLINIDINE B]: the Activity entry in [4] is “Dose-dependent effect”; in the data set on U2OS, “Dose-dependent effect”; in data set [12], “Dose-dependent effect”; in data set [6], “Dose-dependent effect”; with A9 it was “Not Active”; in data set [16] it was “Active”. Further, the Activity result in data set [18] was “Dose-dependent effect”. Besides, the outcome (in [13]; in the data set with HCT-116 [14]) was inactive. Also, the outcome (in [5]; in data set [7]; in the data set with HCT-116 [15]; in data set [17]; in [8]) was Active.

Consider `COc1cc(CCN)c2c(c1OC)SSSSS2` [VARACIN], for which the outcome in data set [1] and in data set [2] was inactive. Also, the 50% inhibitory concentration (IC50) in [3] was over 295 µM.
